The target of data set [1] is T1, Oxysterols receptor LXR-beta (Homo sapiens, UniProt P55055).
T1 sequence (P55055 whole entry): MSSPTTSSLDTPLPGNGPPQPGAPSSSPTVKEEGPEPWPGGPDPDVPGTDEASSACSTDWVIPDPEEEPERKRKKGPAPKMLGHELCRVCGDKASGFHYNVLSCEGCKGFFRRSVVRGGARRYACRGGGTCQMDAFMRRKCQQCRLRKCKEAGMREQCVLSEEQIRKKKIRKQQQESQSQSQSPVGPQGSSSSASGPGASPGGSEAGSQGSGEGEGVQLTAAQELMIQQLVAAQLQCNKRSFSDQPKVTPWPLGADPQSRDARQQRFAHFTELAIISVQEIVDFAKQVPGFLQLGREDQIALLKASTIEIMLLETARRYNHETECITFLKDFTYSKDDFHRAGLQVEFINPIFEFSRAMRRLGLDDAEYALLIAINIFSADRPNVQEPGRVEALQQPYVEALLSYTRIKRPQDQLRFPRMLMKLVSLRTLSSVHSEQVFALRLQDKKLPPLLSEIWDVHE
Description: Activity at human LXRbeta by Gal4 transactivation assay. In short, it runs like this:
(§1)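 GAL4 DBD fused to hLXRα or hLXRβ LBD in pcDNA3, co-transfected into HepG2 with luciferase reporter. Cells in DMEM with 10% lipoprotein-deficient FBS, 7.5 µM lovastatin, 100 µM mevalonic acid. Ligand added 24 h post-transfection as 11-point curves from 10 µM; luciferase read after 16 h. Run in quadruplicate. %E = max fold induction vs max fold induction of reference dual agonist in same experiment.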

In data set [2] the target is T2, Oxysterols receptor LXR-beta (Homo sapiens) (UniProt P55055).
T2 sequence (whole entry): T1 sequence (P55055 whole entry)
In words: Displacement of [3H]T-0901317 from GAL-linked human LXRbeta expressed in THP1 cells at 20 uM by SPA relative to GW-3965. Type of data set: cell-based. The note with it: THP-1. In short, it runs like this: (§2)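 Scintillation proximity displacement with His-tagged hLXRα or hLXRβ LBD (200 ng/well) and 30 nM [3H]T0901317. Beads 0.2 mg/well in phosphate buffer with EDTA, NaCl, DTT, CHAPS, 10% glycerol. 12-point curves from 20 µM; shaken 3 h at room temperature. No-competitor wells = 100% binding; nonspecific binding without protein. Efficacy = maximal displacement relative to reference dual agonist.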
For orientation: In a radioligand displacement assay an active substance lowers the binding of a labelled ligand.

Data set [3] deals with T2, Oxysterols receptor LXR-beta (Homo sapiens). Description: Agonist activity at GAL-linked human LXRbeta expressed in THP1 cells assessed as stimulation of co-activator recruitment by FRET assay relative to GW-3965. It is filed as functional. In short, it runs like this:
(§3)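 Cell-free TR-FRET coactivator recruitment: 20 nM His-tagged hLXRα or hLXRβ, 300 nM biotinylated SRC-1 peptide, Eu-anti-His antibody, APC-streptavidin. 12-point curves from 20 µM; 1 h at 37 °C. Duplicate. %E = maximal coactivator recruitment relative to reference dual agonist in same experiment.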

In data set [4] the test system is THP-1. Description: Increase in ABCA1 gene expression in THP1 cells at 1 uM relative to GW-3965. Type of data set: functional, Homo sapiens. In short, it runs like this: (§4)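 THP-1 cells differentiated with 40 ng/mL PMA for 1 day, then switched to RPMI with 2% lipoprotein-deficient FBS. Compound added 6 h later at 1 or 10 µM in DMSO, incubated 24 h. ABCA1 mRNA by one-step TaqMan qRT-PCR, triplicate, multiplexed with 36B4; fold induction vs DMSO, expressed relative to reference dual agonist.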

For a further data set, the system named is Hepatocyte. In words: Induction on FAS gene expression in human primary hepatocytes at 1 uM. It is filed as functional, cell-based. In short, it runs like this:
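Primary human hepatocytes treated with 1 µM compound; FAS mRNA measured by TaqMan-based qRT-PCR.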

Data set [5] deals with T3, Oxysterols receptor LXR-alpha (Homo sapiens) (UniProt Q13133).
T3 sequence (whole entry): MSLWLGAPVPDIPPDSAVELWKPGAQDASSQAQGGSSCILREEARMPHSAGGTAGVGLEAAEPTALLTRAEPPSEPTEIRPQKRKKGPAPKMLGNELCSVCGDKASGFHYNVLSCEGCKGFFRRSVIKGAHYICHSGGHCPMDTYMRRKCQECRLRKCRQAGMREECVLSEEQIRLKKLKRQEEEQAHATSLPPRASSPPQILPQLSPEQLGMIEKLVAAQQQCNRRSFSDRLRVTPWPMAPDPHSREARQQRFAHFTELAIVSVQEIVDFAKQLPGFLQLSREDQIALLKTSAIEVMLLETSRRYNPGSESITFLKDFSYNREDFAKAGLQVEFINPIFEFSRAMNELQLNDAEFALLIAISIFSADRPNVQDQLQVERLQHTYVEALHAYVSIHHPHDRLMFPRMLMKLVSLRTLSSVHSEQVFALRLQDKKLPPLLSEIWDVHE
In words: Agonist activity at GAL-linked human LXRalpha expressed in THP1 cells assessed as stimulation of co-activator recruitment by FRET assay relative to GW-3965. Type of data set: functional. In short, it runs like this:
as §3

Data set [6] has as its target T4, Oxysterols receptor LXR-alpha (Homo sapiens, UniProt Q13133).
T4 sequence (Q13133 whole entry): T3 sequence (whole entry)
In words: Activity at human LXRalpha by Gal4 transactivation assay. In short, it runs like this: as §1

For data set [7], the target named is T3, Oxysterols receptor LXR-alpha (Homo sapiens). In words: Displacement of [3H]T-0901317 from GAL-linked human LXRalpha expressed in THP1 cells at 20 uM by SPA relative to GW-3965. The following applies: THP-1. Type of data set: cell-based. In short, it runs like this:
as §2

Data set [8] has as its target T4, Oxysterols receptor LXR-alpha. Description: Agonist activity at GAL-linked human LXRalpha expressed in THP1 cells assessed as stimulation of coactivator recruitment by FRET assay. Type of data set: functional. In short, it runs like this: as §3
Data set [9] deals with T1, Oxysterols receptor LXR-beta. Description: Agonist activity at GAL-linked human LXRbeta expressed in THP1 cells assessed as stimulation of co-activator recruitment by FRET assay. Type of data set: functional. In short, it runs like this:
as §3

The subject of data set [10] is THP-1. Description: Increase in ABCA1 gene expression in THP1 cells at 10 uM relative to GW-3965. Type of data set: functional, Homo sapiens. In short, it runs like this:
as §4

The target of data set [11] is T2, Oxysterols receptor LXR-beta (Homo sapiens). In words: Activity at human LXRbeta by Gal4 transactivation assay relative to GW-3965. In short, it runs like this:
as §1

Data set [12] concerns the target T3, Oxysterols receptor LXR-alpha (Homo sapiens). In words: Activity at human LXRalpha by Gal4 transactivation assay relative to GW-3965. In short, it runs like this: as §1
Data set [13] can be described thus: Cmax in C57BL/6 mouse at 5 mg/kg, iv. On the set-up: dose 5 mg/kg, route intravenous. The note with it: in vivo. It is filed as ADME, organism-based. In short, it runs like this: (§5)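 Mouse PK study, IV and PO; compound formulated at 2.5 mg/mL in PEG300/Tween 80 (4:1). IV dose 5 mpk (AUC, Cmax, clearance, Vss); oral dose 20 mpk (AUC, Cmax, bioavailability, t1/2).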

Data set [14] in a line: Half life in C57BL/6 mouse at 20 mg/kg, po. It is filed as ADME, organism-based. On the set-up: dose 20 mg/kg, route oral. The following applies: in vivo. In short, it runs like this:
as §5

A short description of data set [15]: Volume of distribution at steady state in C57BL/6 mouse at 5 mg/kg, iv. Type of data set: ADME, organism-based. On the set-up: dose 5 mg/kg, route intravenous. The note with it: in vivo, read-out: Vss. In short, it runs like this:
as §5

Data set [16] is described as follows: AUC in C57BL/6 mouse at 20 mg/kg, po. It is filed as ADME, organism-based. On the set-up: dose 20 mg/kg, route oral. The following applies: plasma. In short, it runs like this: as §5
The subject of data set [17] is Liver. In words: Effect on SREBP1c gene expression in C57BL/6 mouse liver. Type of data set: functional, tissue-based. In short, it runs like this: (§6)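 Male C57BL/6 mice, 10 weeks old, chow-fed, gavaged daily with vehicle or compound (20–200 mpk) for 3 days. Fasted overnight before the last dose; killed 3 h later. Tissue RNA analysed by TaqMan qRT-PCR.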
In data set [18] the test system is Liver. Description: Effect on ABCA1 gene expression in C57BL/6 mouse liver. Type of data set: functional, tissue-based. In short, it runs like this:
as §6

Data set [19] is described as follows: Clearance in C57BL/6 mouse at 5 mg/kg, iv. It is filed as ADME, organism-based. On the set-up: dose 5 mg/kg, route intravenous. The note with it: in vivo. In short, it runs like this: as §5
The nature of data set [20]: Cmax in C57BL/6 mouse at 20 mg/kg, po. On the set-up: dose 20 mg/kg, route oral. The following applies: in vivo. It is filed as ADME, organism-based. In short, it runs like this:
as §5

Data set [21] is described as follows: AUC in C57BL/6 mouse at 5 mg/kg, iv. It is filed as ADME, organism-based. On the set-up: dose 5 mg/kg, route intravenous. The note with it: plasma. In short, it runs like this: as §5
Data set [22] can be described thus: Bioavailability in C57BL/6 mouse at 20 mg/kg, po. Type of data set: ADME, organism-based. The note with it: in vivo. In short, it runs like this:
as §5

The subject of another data set is Macrophage. In words: Induction of APO-AI-dependent cholesterol efflux in mouse macrophages. Type of data set: functional, cell-based. In short, it runs like this:
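Peritoneal macrophages labelled 24 h with [3H]cholesterol (1.0 µCi/mL) plus ACAT inhibitor 58-035 (2 µg/mL), with compound. Then 2–4 h equilibration in label-free medium with compound. Efflux for 4 h into DMEM/0.2% BSA with or without apoAI (15 µg/mL). apoAI-dependent efflux = medium radioactivity as % of total cell plus medium. Triplicate.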

Activity calls are given as the source filed them. The rule behind the calls is not given here.

Regarding `O=C(O)Cc1cccc(OCCCN(Cc2cccc(C(F)(F)F)c2Cl)CC(c2ccccc2)c2ccccc2)c1`, the EC50 is 0.004 µM in data set [1], 0.066 µM in data set [6], 0.097 µM in data set [8] and 0.027 µM in [9]. Besides, the Efficacy in data set [2], in data set [3], in data set [5], in data set [7], in [11] and in [12] was 100% in each case. The Activity with THP-1 [4] and in the data set with THP-1 [10] was 100% each time. Further, the outcome in the data set on Hepatocyte was Active.

`COc1cccc(C2SC(c3ccc(F)cc3)=NN2C(=O)c2c(F)cc(F)cc2F)c1OC` (configuration not stated): the Cmax in data set [13] amounted to 70.9 µM; in [20] it was 6.9 µM. In data set [14], this compound gave a half-life of 4.5 h. The Vd in [15] was 0.44 L/kg. Also, the figures for the AUC in data set [16] and in data set [21] were 16800 ng·h/mL and 35700 ng·h/mL, respectively. For the same compound, the Efficacy in data set [3] was determined as 98%; in data set [5], 62%. Also, the Activity was found to be 42% in the data set with THP-1 [4] and 53% in the data set on THP-1 [10]. Moreover, the EC50 in data set [8] turned out to be 1.4 µM; in [9], 0.076 µM. The outcome in the data set on Liver [17] and in the data set on Liver [18] was inactive. The compound also displayed a clearance in data set [19] of 2.26 mL/min/kg. The compound further showed a bioavailability in data set [22] of 11%.

Consider `COc1cccc([C@H]2SC(c3ccc(Cl)cc3)=NN2C(=O)c2c(F)cc(F)cc2F)c1OC`, for which the EC50 stood at 0.063 µM in data set [1], 0.346 µM in data set [6], 1.6 µM in data set [8] and 0.067 µM in [9]. The Efficacy came to 100% in data set [2]; 94% in data set [3]; 64% in [5]; 80% in data set [7]; 98% in data set [11]; 41% in data set [12]. Further, the values for the Activity in the data set on THP-1 [4] and in the data set on THP-1 [10] were 39% and 60%, respectively. For the same compound, in the data set on Macrophage, the outcome was Active.

What is called EC50 is the concentration giving half of the maximal effect. In general, Cmax refers to the peak of the concentration-time curve. The half-life is the time in which the quantity being followed falls by half. Higher therefore signals slow loss. As usually defined, the AUC is concentration integrated over time. In general, clearance refers to a measure of how efficiently the substance is removed, as volume per time. High values mean efficient removal, low ones inefficient removal. As a reminder, the bioavailability is dose-corrected exposure relative to a reference, in per cent.

The values above are taken from ChEMBL document CHEMBL1148736, “N-Acylthiadiazolines, a new class of liver X receptor agonists with selectivity for LXRbeta” (J Med Chem, 2007).
